Source: PubChem (several laboratories)
Shown are actives, neighbours in structure and some others; about 2.3% of the full set was active somewhere.
STAT1 blocker = inhibitors of IFN-gamma induced STAT1 signaling; NIH 3T3 STAT1-luciferase reporter, luminescence; inhibition, % at 5.5 µM; actives 0.35% (n = 200,000); AID 920;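 active = inhibition above a set limit, the mean inhibition across all tested compounds plus 3 SD, cut at about 34% in these data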;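 note: 0% = IFN-gamma with DMSO and 100% = IFN-gamma with 300 µM nifuroxazide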
PPC-1+TRAIL kill = compounds killing PPC-1 cancer cells with TRAIL present (potentiator screen, no TRAIL-free arm) | actives 0.41% (n = 220,000) | AID 1443 | PPC-1 cells + TRAIL, ATPLite viability luminescence | cell killing (% activity), % at 4 µM or 5 µM;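 active = cell killing above 50% in the first pass at 4 µM, then a duplicate retest at 5 µM averaging 50% or more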;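 note: plate controls were cells with TRAIL plus DMSO for no effect and medium-only wells lacking cells for full effect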
C8 TRAIL sens = sensitizes caspase-8 expressing cells to TRAIL; NB7+C8 cells + TRAIL, ATPlite viability luminescence; inhibition (viability loss, TRAIL sensitization), % at 10 µM; actives 1% (n = 360,000);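 active = compounds causing at least 50% loss of cell viability in the single-dose screen, relative to plate controls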
STAT3 inh = inhibitors of IL-6 induced STAT3 signaling; inhibition, % at 5.5 µM; AID 862; U3A cells, IL-6 STAT3-luciferase reporter, luminescence; host cell line lacks STAT1; actives 0.89% (n = 190,000);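 active = inhibition above the mean inhibition across all screened compounds plus 3 SD, cut at about 44% in these data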;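 note: 0% = DMSO only wells and 100% = 100 µM nifuroxazide control wells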
STAT3 act = increases IL-6 driven STAT3 reporter signal; actives 0.91% (n = 190,000); activation (% of control), % at 5.6 µM; U3A cells, IL-6 STAT3-luciferase reporter, luminescence; 100% = signal with IL-6 EC80 alone; AID 871;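 active = activation above the screen-wide mean of compound activation plus 3 SD, cut at about 130% in these data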;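 note: 0% = background luminescence of wells with medium and substrate only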
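System – human U3A cells carrying STAT3-luciferase construct · Probe or stimulus – Interleukin-6, 33 ng/mL · Schedule – compound 1 h, then IL-6 6 h at 37 °C · Signal – luminescence from STAT3-driven luciferase reporter · Evaluation – percent of IL-6-only median luminescence · Benchmarks – IL-6-only high control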
HSP90 refold inh = inhibitors of HSP90 luciferase refolding in rabbit reticulocyte lysate | luciferase refolding luminescence, 3 h | inhibition, % at 5.6 µM | actives 0.91% (n = 290,000);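 active = inhibition above the screen-wide mean plus 3 SD, computed separately per campaign, cut at about 16% in these data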;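 note: 0% = DMSO wells and 100% = 60 µM geldanamycin wells; inhibitors lower the luminescence because luciferase stays unfolded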
* = called active by the depositor; · = not tested or not shown.

SMILES | STAT1 blocker | PPC-1+TRAIL kill | C8 TRAIL sens | STAT3 inh | STAT3 act | HSP90 refold inh
CCCCC[C@@H]1C=C(C(=O)O)[C@H](c2ccc(Cl)cc2)N1S(=O)(=O)c1ccc(C)cc1 | · | · | 0 | · | · | ·
Cc1cc(SCC(=O)OCC(=O)N2CCCC2=O)c(C)cc1Br | · | · | -10 | · | · | ·
O=[n+]1c2c(n([O-])c3c1CCC3)CCCC2 | -1 | 18 | 1 | -36 | 136* | -1
Cc1cccc(NC(=O)c2nc[nH]c2C(=O)N[C@@H](CCCCNC(=O)OC(C)(C)C)C(=O)OC(C)(C)C)c1 | · | 10 | 51* | · | · | ·
CCN(CC)S(=O)(=O)c1ccc(N2C(=O)CC2(/C=C/c2ccccc2)C(=O)NC2CCCC2)cc1 (stereo not given) | 0 | -11 | -3 | -3 | 102 | 0
Cc1cc(NN)nc(NS(=O)(=O)c2ccc(Cl)cc2)n1 | 2 | 21 | -4 | 0 | 101 | -3
CCOc1ccc(-c2cc(C(=O)N3CCCC3)c3ccccc3n2)cc1 | · | · | 64* | · | · | -1
Cc1cc(N/N=C/c2ccc(O)cc2O)nc(-c2ccccc2O)n1 | -24 | 34 | 77* | 6 | 93 | -2
Cc1nc2nc(-c3cccs3)cn2nc1C | -57 | -12 | 0 | 20 | 85 | -2
O=C(Nc1nc2ccccc2[nH]1)C1CC1 | -27 | 6 | 24 | 3 | 104 | 3
CCc1cc2c(COC(=O)c3cc(S(=O)(=O)N4CCOCC4)ccc3F)cc(=O)oc2cc1O | · | · | 75* | · | · | ·
COC(=O)c1ccc(NC(=O)Nc2ccccc2C)cc1 | -6 | · | 45 | 24 | 87 | 5
C/C(=N\NC(=O)c1cccc(N/N=C(\C)c2cc(O)ccc2O)c1)c1cc(O)ccc1O | -10 | 20 | 55* | 15 | 91 | -2
O=C(c1cccc(C(F)(F)F)c1)N1CCCC1 | -5 | -11 | -11 | 9 | 96 | -1
CCN(C(=O)CC(C)C)c1nnc(Cn2nnc3ccccc32)s1 | 14 | 16 | 18 | 12 | 91 | -2
Cn1c(=O)c2[nH]c(Nc3ccccc3)nc2n(C)c1=O | 14 | 18 | 3 | 4 | 100 | -1
COc1ccc(S(=O)(=O)NCC(c2ccco2)N2CCc3ccccc3C2)cc1 (stereo not given) | · | · | 0 | · | · | ·
COn1c(SC2CCCCC2)nc2ccccc2c1=O | 3 | -7 | 67* | 7 | 96 | 10
CC1OC(CC(=O)O)CC2=C1C(=O)c1c(O)cccc1C2=O (stereo not given) | · | · | 92* | · | · | ·
COc1ccc(-c2cc3ccccc3c(=O)o2)cc1 | · | · | 53* | · | · | ·
Cc1cccc(C2c3[nH]c4ccccc4c3CCN2C(=O)CN2CCOC2=O)n1 (stereo not given) | 5 | 2 | 0 | -37 | 134* | 8
Cc1[nH]c(SCC(=O)Nc2cc(C(N)=O)cc(C(N)=O)c2)nc1Cc1ccccc1 | · | · | 21 | · | · | ·
COc1ccc(-c2cc(C(=O)N/N=C/c3sccc3C)c3ccccc3n2)c(OC)c1 | -8 | 6 | 24 | -44 | 135* | 4
OC(CN1CCN(Cc2ccccc2)CC1)c1ccc(F)cc1 (stereo not given) | -1 | 58* | -4 | 8 | 92 | -6
Cc1cccc(N2CCN(C(=O)CNC(=O)c3cccc([N+](=O)[O-])c3)CC2)c1C | · | · | -4 | · | · | -4
SMILES | STAT1 blocker | PPC-1+TRAIL kill | C8 TRAIL sens | STAT3 inh | STAT3 act | HSP90 refold inh
CN(C)c1ccc(NC(=O)c2cccc(C(=O)Nc3ccc(N(C)C)cc3)n2)cc1 | -21 | 34 | 53* | 7 | 97 | -3
CCOC(=O)CCCNC(=O)CCNC(=O)c1ccc(OCC(C)C)cc1 | · | 18 | -2 | · | · | -9
S=C(Nc1ccc(Cl)cc1)c1nc2ccccc2[nH]1 | -76 | 26 | 69* | 1 | 100 | -4
Nc1nc(=S)c2ncn([C@@H]3O[C@H](CO)[C@@H](O)[C@H]3O)c2[nH]1 | · | · | 73* | · | · | ·
O=C(COC(=O)c1ccccc1C(=O)c1ccc(Cl)c([N+](=O)[O-])c1)NC1CC1 | 16 | 9 | 93* | 18 | 87 | -5
COc1cc(C(=O)N(C)CC2CCN(CCc3cccc(C(F)(F)F)c3)CC2)ccc1C | · | · | 13 | · | · | -2
O=C(N/N=C\c1ccc(-c2ccccc2[N+](=O)[O-])o1)C1COc2ccccc2O1 (stereo not given) | 5 | 15 | -11 | -46 | 133* | 11
O=C(CC(CC(=O)c1ccc(Cl)cc1)c1ccccc1C(=O)O)c1ccc(Cl)cc1 | · | · | -4 | · | · | -2
Cc1nc2cc(-c3ccccc3)nn2c(N)c1-c1ccccc1 | · | · | 66* | · | · | ·
COc1ccc(S(=O)(=O)N2CCC(C(=O)Nc3cccc(C(C)=O)c3)CC2)cc1 | -1 | 14 | -3 | 0 | 103 | -3
